Assay results published in ChEMBL document CHEMBL1152638, “Natural product leads for drug discovery: isolation, synthesis and biological evaluation of 6-cyano-5-methoxyindolo[2,3-a]carbazole based ligands as antibacterial agents” (Bioorg Med Chem, 2009).
In brackets after ≈: the same amount, converted by molar mass. Where a name gives a salt, the structure may show the parent alone.

Key:
[1] = test system: Mycobacterium tuberculosis; test: Antitubercular activity against Mycobacterium tuberculosis H37Rv after 16 to 24 hrs by microplate alamar blue assay; assay type: functional
How it was run: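 H37Rv (ATCC 27294) in Middlebrook 7H12; twofold dilutions from 12.8 mM DMSO stocks, final 128 to 0.5 μM; 1 × 10^5 cfu/mL inoculum, aerobic 37 °C. Day 7: Tween 80 plus Alamar Blue added, then 16–24 h more. Fluorescence ex 530/em 590 nm; MIC is lowest concentration giving ≥90% reduction versus bacteria-only controls; rifampin, isoniazid positive controls.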

Bacillus anthracis = test: Antibacterial activity against Bacillus anthracis deltaANR after 14 hrs by microplate alamar blue assay; assay type: functional
[2] = Cytotoxicity against human LoVo cells; assay type: cell-based; conditions: read-out: MIC
[3] = Cytotoxicity against human KB cells; assay type: cell-based; conditions: read-out: MIC
Human alphaherpesvirus 2 = test: Antiviral activity against HSV2 infected in mink lung cells assessed as reduction in viral titer at 1 ug/ml; assay type: functional; parameters: scale not given: the % may be the effect or the level left

| Structure (SMILES) | MIC [1] [µM] | MIC (Bacillus anthracis) [µM] | MCC [2] [µg/mL] | MCC [3] [µg/mL] | Activity (Human alphaherpesvirus 2) [%] |
| --- | --- | --- | --- | --- | --- |
| NNC(=O)c1ccncc1 [ISONIAZID] | 0.6 (≈ 0.0823 µg/mL) |  |  |  |  |
| N#Cc1c(O)c2c3ccccc3n(Cc3ccccc3)c2c2[nH]c3ccccc3c12 | 60.6 (≈ 23.5 µg/mL) | 1.6 (≈ 0.62 µg/mL) |  |  |  |
| Cn1c2ccccc2c2c(O)c(C#N)c3c4ccccc4[nH]c3c21 | 56.6 (≈ 17.6 µg/mL) | 6.3 (≈ 1.96 µg/mL) |  |  |  |
| COc1c(C(N)=O)c2c3ccccc3[nH]c2c2c1c1ccccc1n2C | > 128 |  |  |  |  |
| COc1c(C#N)c2c3ccccc3n(C)c2c2c1c1ccccc1n2C | > 128 | > 200 |  |  |  |
| CO[C@H]1/C=C/O[C@@]2(C)Oc3c(C)c(O)c4c(O)c(c(/C=N/N5CCN(C)CC5)c(O)c4c3C2=O)NC(=O)/C(C)=C\C=C\[C@H](C)[C@H](O)[C@@H](C)[C@@H](O)[C@@H](C)[C@H](OC(C)=O)[C@@H]1C [RIFAMPIN] | 0.1 (≈ 0.0823 µg/mL) |  |  |  |  |
| COc1c(C#N)c2c3ccccc3[nH]c2c2c1c1ccccc1n2Cc1ccccc1 | 44.1 (≈ 17.7 µg/mL) | > 200 |  |  |  |
| CN[C@@H]1C[C@H]2O[C@@](C)([C@@H]1OC)n1c3ccccc3c3c4c(c5c6ccccc6n2c5c31)C(=O)NC4 [STAUROSPORINE] | 14.7 (≈ 6.86 µg/mL) | 128 (≈ 59.7 µg/mL) |  |  |  |
| COc1c(C#N)c2c3ccccc3[nH]c2c2[nH]c3ccccc3c12 | > 128 | 6.3 (≈ 1.96 µg/mL) |  |  |  |
| N#Cc1c(O)c2c3ccccc3[nH]c2c2[nH]c3ccccc3c12 | 15 (≈ 4.46 µg/mL) | 1.6 (≈ 0.476 µg/mL) |  |  |  |
| O=C(O)c1cn(C2CC2)c2cc(N3CCNCC3)c(F)cc2c1=O [CIPROFLOXACIN HYDROCHLORIDE] |  | 0.1 |  |  |  |
| COc1c(C#N)c2c3ccccc3n(C)c2c2[nH]c3ccccc3c12 | > 128 | > 200 |  |  |  |
| COc1c(C#N)c2c3ccccc3[nH]c2c2c1c1ccccc1n2C | > 128 | > 200 | 5 | 5 | 95 |
